Data as given in ChEMBL document CHEMBL3102757, “Synthesis and evaluation of the antiparasitic activity of bis-(arylmethylidene) cycloalkanones” (Eur J Med Chem, 2014).
pIC50: −log10 of the molar value. Activity calls are given as the source filed them. The rule behind the calls is not given here.

Columns and labels:
[1] = biological target: Trypanothione reductase (Trypanosoma cruzi, UniProt P28593); assay: Inhibition of Trypanosoma cruzi trypanothione reductase expressed in Escherichia coli BL21(DE3) assessed as reduction of oxidized trypanothione preincubated for 30 mins measured for 30 mins by spectrophotometric analysis
Chain of Trypanothione reductase (P28593 whole entry): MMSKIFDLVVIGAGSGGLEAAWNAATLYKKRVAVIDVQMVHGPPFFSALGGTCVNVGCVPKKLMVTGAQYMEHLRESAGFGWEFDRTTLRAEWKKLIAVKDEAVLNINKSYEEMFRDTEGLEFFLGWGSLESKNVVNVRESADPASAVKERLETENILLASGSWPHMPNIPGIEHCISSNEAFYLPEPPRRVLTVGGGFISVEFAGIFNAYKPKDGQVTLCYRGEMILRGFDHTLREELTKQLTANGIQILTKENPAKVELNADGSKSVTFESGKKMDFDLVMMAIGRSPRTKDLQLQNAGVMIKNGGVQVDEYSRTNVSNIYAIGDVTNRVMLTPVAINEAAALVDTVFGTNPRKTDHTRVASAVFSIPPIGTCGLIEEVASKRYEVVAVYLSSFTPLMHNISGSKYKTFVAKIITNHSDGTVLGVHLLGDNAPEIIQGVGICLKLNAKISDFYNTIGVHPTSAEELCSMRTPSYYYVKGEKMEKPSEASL

[2] = Selectivity index, ratio of CC50 for mouse L929 cells to IC50 for Trypanosoma cruzi Tulahuen amastigotes; assay type: functional
Procedure, shortened: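 Ratio of L-929 CC50 (alamarBlue, 96 h) to amastigote IC50 from the β-galactosidase infection assay.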

[3] = test system: Leishmania amazonensis; assay: Antileishmanial activity against Leishmania amazonensis IFLA/BR/1967/PH-8 promastigotes assessed as parasite growth inhibition after 48 hrs by MTT assay; conditions: IFLA/BR/1967/PH-8, 48 h
[4] = biological target: T1, Glutathione reductase, mitochondrial (Homo sapiens, UniProt P00390); assay: Inhibition of human recombinant glutathione reductase using glutathione as substrate preincubated for 30 mins by colorimetric assay
T1 sequence (P00390 whole entry): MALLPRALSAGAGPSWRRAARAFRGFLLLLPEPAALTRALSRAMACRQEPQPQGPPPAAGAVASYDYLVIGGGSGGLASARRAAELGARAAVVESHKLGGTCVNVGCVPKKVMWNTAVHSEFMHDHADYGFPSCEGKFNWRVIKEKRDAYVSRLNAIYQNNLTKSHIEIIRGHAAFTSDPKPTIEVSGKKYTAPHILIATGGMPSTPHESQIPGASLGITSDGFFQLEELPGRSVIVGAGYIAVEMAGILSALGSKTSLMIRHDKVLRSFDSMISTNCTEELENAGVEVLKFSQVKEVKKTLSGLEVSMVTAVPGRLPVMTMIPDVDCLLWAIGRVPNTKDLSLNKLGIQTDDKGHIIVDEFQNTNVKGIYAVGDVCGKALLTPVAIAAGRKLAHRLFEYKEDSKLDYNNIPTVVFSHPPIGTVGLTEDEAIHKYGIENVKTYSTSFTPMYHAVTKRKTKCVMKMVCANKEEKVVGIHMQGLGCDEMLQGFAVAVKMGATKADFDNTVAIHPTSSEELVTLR
Procedure, shortened: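 Recombinant human glutathione reductase (10 mU) in 100 mM potassium phosphate pH 7.0, 1 mM EDTA, 400 µM NADPH. Pre-incubated with compound 30 min at 27 °C. Started with oxidized glutathione (10 µL of 1 mM stock). […] Carmustine positive control.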

[5] = biological target: Cruzipain (Trypanosoma cruzi) (UniProt P25779); assay: Inhibition of Trypanosoma cruzi recombinant cruzaine using Z-FR-AMC as substrate at 100 uM preincubated for 10 mins measured for 5 mins by spectrophotometric analysis in presence of triton relative to DMSO-treated control
Chain of Cruzipain (Trypanosoma cruzi) (P25779 123-467 limits assumed): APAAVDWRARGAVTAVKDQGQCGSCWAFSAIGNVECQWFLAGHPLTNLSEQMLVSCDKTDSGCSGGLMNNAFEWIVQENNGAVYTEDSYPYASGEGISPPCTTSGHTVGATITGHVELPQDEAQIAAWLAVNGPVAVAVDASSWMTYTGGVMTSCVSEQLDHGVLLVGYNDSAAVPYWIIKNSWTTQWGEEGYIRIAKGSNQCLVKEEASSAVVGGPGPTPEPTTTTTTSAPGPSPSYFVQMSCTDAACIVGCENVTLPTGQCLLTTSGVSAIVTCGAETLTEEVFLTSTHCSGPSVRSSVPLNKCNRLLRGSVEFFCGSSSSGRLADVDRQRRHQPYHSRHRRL
Procedure, shortened: (§1)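 Fluorescence at ex 340/em 440 nm followed 5 min. Compounds screened at 100 µM. The main screen used 0.01% Triton without pre-incubation. Checks used 0.1% or no Triton and a 10-min pre-incubation. Triplicates, activity versus DMSO control.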

[6] = Cytotoxicity against mouse L929 cells after 96 hrs by Alamar blue assay; assay type: cell-based
Procedure, shortened: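 L-929 fibroblasts seeded at 4.0×10^3 per well, same culture timing as the infection assay, exposed to rising concentrations for 96 h in tetraplicate. alamarBlue added, absorbance at 570 and 600 nm after 4–6 h. Viability as % reduction versus untreated cells. CC50 by linear interpolation.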

[7] = biological target: Cruzipain (Trypanosoma cruzi) (UniProt P25779); assay: Inhibition of Trypanosoma cruzi recombinant cruzaine using Z-FR-AMC as substrate at 100 uM preincubated for 10 mins measured for 5 mins by spectrophotometric analysis relative to DMSO-treated control; procedure, shortened: as §1
[8] = Cytotoxicity against mouse peritoneal macrophages after 24 hrs by MTT assay; assay type: cell-based, Peritoneal macrophage cell
Procedure, shortened: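 Murine peritoneal macrophages (5×10^5) cultured 24 h with a range of compound concentrations. Viability read by MTT, given as % lysis relative to cultures treated with amphotericin B (1 µg/mL).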

[9] = test system: Trypanosoma cruzi; assay: Trypanocidal activity against Trypanosoma cruzi Tulahuen amastigotes infected in mouse L929 cells assessed as parasite growth inhibition after 7 days by beta-galactosidase assay; assay type: functional, organism-based; conditions: L929, 168 h
Procedure, shortened: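 L-929 fibroblasts (4.0×10^3/well) infected with β-galactosidase-expressing Tulahuen trypomastigotes (4.0×10^4/well) for 2 h, then washed. Compounds added at 48 h, in tetraplicate, RPMI without phenol red plus 10% FBS. After 7 days, chlorophenol red β-D-galactopyranoside (100 µM) and 0.1% Nonidet P-40 added overnight at 37 °C. Read at 570 nm as % growth inhibition. Benznidazole control.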

[10] = Selectivity index, ratio of CC50 for mouse peritoneal macrophages to IC50 for Leishmania amazonensis IFLA/BR/1967/PH-8 promastigotes; assay type: functional
Procedure, shortened: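 Ratio of peritoneal macrophage CC50 (MTT, 24 h) to promastigote IC50 (MTT, 48 h).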

Row | SMILES | pIC50 [1] | Ratio CC50/IC50 [2] | pIC50 [3] | pIC50 [4] | inhibition [5] | CC50 at 96 h [6] [µM] | inhibition [7] [%] | CC50 at 24 h [8] [µM] | pIC50 [9] | Ratio CC50/IC50 [10]
1 | Cc1ccc(/C=C2\CCC/C(=C\c3ccc(C)cc3)C2=O)cc1 | < 4.00 | 1.1 | 3.96 | < 4.00 | inactive | 250 | 32 | 19.7 | 3.64 | 0.2
2 | O=C1/C(=C/c2ccccc2)CC/C1=C\c1ccccc1 | < 4.00 | 5.1 | 4.33 | < 4.00 | – | 375 | – | 76.2 | 4.14 | 1.6
3 | O=C1/C(=C/c2cccc3cnccc23)CCC/C1=C\c1cccc2cnccc12 | < 4.00 | 2.7 | 5.08 | < 4.00 | inactive | 188 | 19 | 78.1 | 4.16 | 9.3
4 | O=C1/C(=C/c2ccc[nH]2)CCC/C1=C\c1ccc[nH]1 | < 4.00 | 1.5 | 5.28 | < 4.00 | – | 375 | – | 83.2 | 3.60 | 15.7
5 | O=C1/C(=C/c2cccc3cnccc23)CC/C1=C\c1cccc2cnccc12 | < 4.00 | 16 | 6.05 | < 4.00 | – | 500 | – | 21.4 | 4.50 | 23.8
6 | O=C1/C(=C/c2ccnc3ccccc23)CC/C1=C\c1ccnc2ccccc12 | < 4.00 | 3.6 | 5.31 | < 4.00 | – | 25.3 | – | 3.7 | 5.15 | 0.8
7 | O=C(Cn1ccnc1[N+](=O)[O-])NCc1ccccc1 [BENZNIDAZOLE] | – | >262 | – | – | – | > 1000 | – | – | – | –
8 | O=C1/C(=C/c2ccc(Cn3cc(-c4ccccc4)nn3)cc2)CC/C1=C\c1ccc(Cn2cc(-c3ccccc3)nn2)cc1 | < 4.00 | – | – | < 4.00 | – | – | – | – | < 3.60 | –
9 | Cc1ccc(/C=C2\CC/C(=C\c3ccc(C)cc3)C2=O)cc1 | < 4.00 | – | 4.28 | < 4.00 | – | – | – | 39.4 | < 3.60 | 0.7
10 | CN(C)c1ccc(/C=C2\CCC/C(=C\c3ccc(N(C)C)cc3)C2=O)cc1 | < 4.00 | – | 4.73 | < 4.00 | – | – | – | 20.8 | < 3.60 | 1.1
11 | O=C1/C(=C/c2ccc([N+](=O)[O-])cc2)CC/C1=C\c1ccc([N+](=O)[O-])cc1 | < 4.00 | – | – | < 4.00 | inactive | – | 35 | – | < 3.60 | –
12 | O=C1/C(=C/c2ccncc2)CC/C1=C\c1ccncc1 | < 4.00 | – | – | < 4.00 | inactive | – | 23 | – | < 3.60 | –
13 | O=C1/C(=C/c2ccc(Cn3cc(CCO)nn3)cc2)CC/C1=C\c1ccc(Cn2cc(CCO)nn2)cc1 | < 4.00 | – | 4.29 | < 4.00 | inactive | – | 16 | 60.4 | < 3.60 | 1.2
14 | O=NN(CCCl)C(=O)NCCCl [CARMUSTINE] | – | – | – | 5.09 | – | – | – | – | – | –
15 | CN(C)c1ccc(/C=C2\CC/C(=C\c3ccc(N(C)C)cc3)C2=O)cc1 | < 4.00 | – | 4.36 | < 4.00 | – | – | – | 17.6 | < 3.60 | 0.4
16 | C[C@@H]1[C@H](O)[C@@H](C)/C=C/C=C/C=C/C=C/C=C/C=C/C=C/[C@H](O[C@@H]2O[C@H](C)[C@@H](O)[C@H](N)[C@@H]2O)C[C@@H]2O[C@](O)(C[C@@H](O)C[C@@H](O)[C@H](O)CC[C@@H](O)C[C@@H](O)CC(=O)O[C@H]1C)C[C@H](O)[C@H]2C(=O)O [AMPHOTERICIN B] | – | – | 7.10 | – | – | – | – | 0.7 | – | 8.8
17 | O=C1/C(=C/c2ccccc2)CCC/C1=C\c1ccccc1 [2,6-DIBENZYLIDENECYCLOHEXANONE] | 4.34 | – | 5.08 | < 4.00 | inactive | – | 31 | 50.6 | < 3.60 | 6
18 | O=C1/C(=C/c2ccncc2)CCC/C1=C\c1ccncc1 | 4.83 | – | 5.92 | < 4.00 | inactive | – | 66 | 23.9 | < 3.60 | 19.9
19 | [N-]=[N+]=NCc1ccc(/C=C2\CC/C(=C\c3ccc(CN=[N+]=[N-])cc3)C2=O)cc1 | < 4.00 | – | – | 3.64 | – | – | – | – | < 3.60 | –
20 | O=C1/C(=C/c2ccnc3ccccc23)CCC/C1=C\c1ccnc2ccccc12 | < 4.00 | – | 6.22 | < 4.00 | inactive | – | 42 | 0.6 | < 3.60 | 1
21 | O=C1/C(=C/c2ccc[nH]2)CC/C1=C\c1ccc[nH]1 | < 4.00 | – | 4.83 | < 4.00 | – | – | – | 55.8 | < 3.60 | 3.8
